Columns and labels:
Mus musculus = test: Functional NMDA antagonist activity was confirmed in vivo in mice (intraperitoneally) using an NMDA-induced lethality assay
Glutamate NMDA receptor [1] = test: Displacement of [3H]CPP from rat synaptic membrane glutamate NMDA receptor
Glutamate NMDA receptor [2] = test: Affinity for the NMDA receptor site was assessed by its ability to displace [3H]TCP from its binding site in rat brain; assay type: tissue-based
Outline: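 Rat whole-brain crude synaptic membranes, resuspended in ice-cold 5.0 mM Tris HCl pH 7.4. Triplicate incubation 1 h at 25 °C with 2.5 nM [³H]TCP, 3 µM L-glutamate and 1 µM glycine. Nonspecific binding defined with 100 µM MK-801. Filtration on PEI-presoaked glass fiber filters, then scintillation counting. IC50 with 95% confidence limits from 5-10 concentrations.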

Rattus norvegicus [3] = organism: Rattus norvegicus; test: Effect on the volume of infarcted brain tissue in rat; assay type: functional
Outline: (§1)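 Male Fisher-344 rats under isoflurane, with permanent occlusion of the distal MCA plus the ipsilateral common carotid; body temperature held at 37 °C. Single iv tail-vein bolus of 3 mg/kg in 0.9% NaCl, given 5 min post-occlusion. At 24 h, cresyl violet-stained forebrain sections were taken at 400 µm intervals. Infarct volume by image analysis, mean ± SE, n=27-28 per group.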

Rattus norvegicus [4] = organism: Rattus norvegicus; test: Effect on the decrease in volume of infarcted brain tissue in rat; assay type: functional; outline: as §1
[5] = biological target: T1, Glutamate NMDA receptor (Rattus norvegicus) (UniProt P35439+Q00959+Q00960+Q00961+Q62645+Q8VHN2+Q9R1M7); test: Affinity for the NMDA receptor site was assessed by its ability to displace [3H]TCP from its binding site in rat brain at a concentration of 100 uM; assay type: tissue-based
[6] = biological target: T1, Glutamate NMDA receptor (Rattus norvegicus); test: Affinity for the NMDA receptor site was assessed by the ability to displace [3H]CPP from its binding site in rat synaptic membranes at a concentration of 100 uM; assay type: cell membranes
Outline: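 Rat whole-brain crude synaptic membranes (Triton X-100 treated, frozen), in 50 mM Tris HCl pH 7.6, 0.2-0.5 mg protein. Triplicate incubation 15 min at 23 °C with 8 nM [³H]CPP. Nonspecific binding defined with 1.0 mM NMDA. Bound ligand separated by centrifugation at 48000g, then scintillation counting. Percent inhibition reported at 100 µM.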

[7] = Mus musculus, ip, read-out: ED50

| Structure (SMILES) | ED50 (Mus musculus; [7]) [mg/kg] | IC50 (Glutamate NMDA receptor [1]) [nM] | inhibition [5] [%] | inhibition [6] [%] | further results |
| --- | --- | --- | --- | --- | --- |
| O=C(O)C1CN(CCCP(=O)(O)O)CCN1 (stereo not given) | 1 |  |  |  |  |
| NC(Cc1nc2cc(Br)ccc2n1CP(=O)(O)O)C(=O)OCc1ccccc1 (stereo not given) | 0.47 | 56 |  |  | IC50 (Glutamate NMDA receptor [2]): 15.5 µM |
| N[C@H](Cc1nc2cc(Cl)ccc2n1CP(=O)(O)O)C(=O)O | 0.13 | 7.1 |  |  | Volume (Rattus norvegicus [3]): 51.3 mm**3; Decrease (Rattus norvegicus [4]): 45%; IC50 (Glutamate NMDA receptor [2]): 0.72 µM |
| NC(Cc1nc2cc(C(F)(F)F)ccc2n1CP(=O)(O)O)C(=O)O (stereo not given) |  | 750 | 40 |  |  |
| NC(Cc1nc2cc(Cl)ccc2n1CP(=O)(O)O)C(=O)OCc1ccccc1 (stereo not given) |  | 150 |  |  | IC50 (Glutamate NMDA receptor [2]): 46.5 µM |
| NC(Cc1nc2cc(Cl)c(Cl)cc2n1CP(=O)(O)O)C(=O)O (single isomer, unassigned; (+)) |  | 1000 |  |  |  |
| NC(Cc1nc2cc(Cl)c(Cl)cc2n1CP(=O)(O)O)C(=O)O (single isomer, unassigned; (-)) | 2.58 | 18 |  |  |  |
| NC(Cc1nc2ccc(Cl)cc2n1CP(=O)(O)O)C(=O)O (single isomer, unassigned; (-)) | 2.56 | 22 |  |  | IC50 (Glutamate NMDA receptor [2]): 13.6 µM |
| NC(Cc1nc2ccccc2n1CP(=O)(O)O)C(=O)O (single isomer, unassigned; (-)) |  | 77 |  |  | ED50 (Mus musculus): 2.04 mg/kg; IC50 (Glutamate NMDA receptor [2]): 11.1 µM |
| NC(CCc1nc2ccccc2n1CP(=O)(O)O)C(=O)O (single isomer, unassigned; (-)) |  | 6800 |  |  |  |
| CCOC(=O)C(N)Cc1nc2ccccc2n1CP(=O)(O)O (single isomer, unassigned; (-)) |  |  | 0 | 61 |  |
| Cc1cc2nc(CC(N)C(=O)O)n(CP(=O)(O)O)c2cc1C (single isomer, unassigned; (-)) |  |  | 88.5 | 99.7 |  |
| NC(Cc1nc2c(Cl)cccc2n1CP(=O)(O)O)C(=O)O (single isomer, unassigned; (-)) |  |  |  | 81 |  |
| NC(Cc1nc2cccc(Cl)c2n1CP(=O)(O)O)C(=O)O (single isomer, unassigned; (-)) |  |  | 28.1 | 73 |  |
| NC(Cc1nc2ccccc2n1CC(=O)O)C(=O)O (single isomer, unassigned; (-)) |  |  | 9.5 | 30 |  |
| NC(Cc1nc2ccccc2n1CCP(=O)(O)O)C(=O)O (single isomer, unassigned; (-)) |  |  | 9.5 | 39 |  |
| NC(Cc1nc2ccccc2n1CP(=O)(O)O)C(=O)O (stereo in doubt; 8) [listing 1 of 2 here] |  |  |  |  | ED50 (Mus musculus): 7.91 mg/kg |
| NC(Cc1nc2ccccc2n1CP(=O)(O)O)C(=O)O (stereo in doubt; 8) [listing 2 of 2 here] |  |  | 29.1 | 30 |  |
| NC(CCc1nc2ccccc2n1CP(=O)(O)O)C(=O)O (stereo in doubt; 10) |  | 5200 |  |  |  |
| NC(CCCCCP(=O)(O)O)C(=O)O (stereo not given) [AP-7] | 37.6 |  |  |  |  |
| O=C(O)[C@@H]1C[C@H](CP(=O)(O)O)CCN1 [SELFOTEL] | 0.6 |  |  |  |  |
